From ChEMBL document CHEMBL3244104, “New inhibitors of platelet aggregation. 5'-Phosphate, 5'-phosphorothioate, and 5'-O-sulfamoyl derivatives of 2-substituted adenosine analogues” (J Med Chem, 1978)
The source made the active and inactive calls. The calls are words filed in the database; no cut-off is given here.

Columns and labels:
[1] = Antiplatelet activity in sheep platelet rich plasma assessed as inhibition of ADP-induced platelet aggregation pretreated for 2.5 mins followed by ADP addition by photometric analysis relative to adenosine; assay type: functional, Ovis aries
Procedure, shortened: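 Sheep PRP (300 000-400 000 platelets/mm³), 37 °C, stirred, Born photometric read-out. Analogue incubated 2.5 min before ADP (final 0.67 μM). Four doses per analogue. Rate taken as initial slope of the aggregation curve. Potency from log dose vs. percent inhibition plots, expressed relative to adenosine run on each PRP batch. Means of at least four determinations.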

Platelet [2] = experiment: Antiplatelet activity in sheep platelet rich plasma assessed as inhibition of ADP-induced platelet aggregation at 3.75 uM pretreated for 1 min followed by ADP addition by photometric analysis; conditions: Ovis aries
Rattus norvegicus [3] = experiment: Toxicity in anesthetized rat assessed as hypotensive potency up to 2.5 umol/kg, iv relative to adenosine; assay type: organism-based; conditions: in vivo
Platelet [4] = experiment: Antiplatelet activity in sheep platelet rich plasma assessed as inhibition of serotonin-induced platelet aggregation pretreated for 1 min followed by serotonin addition by photometric analysis; assay type: functional, cell-free; conditions: Ovis aries
Procedure, shortened: (§1)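 Serotonin-induced aggregation in sheep PRP adjusted to 300 000-400 000 platelets/mm³, measured at 37 °C by Born photometry in stirred samples. Inhibitor given 1 min before serotonin, with serotonin final 1.6 μM. Agents dissolved in barbitone-buffered saline, pH 7.4.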

Platelet [5] = experiment: Antiplatelet activity in sheep platelet rich plasma assessed as inhibition of ADP-induced platelet aggregation pretreated for 2.5 mins followed by ADP addition by photometric analysis; assay type: functional, cell-free; conditions: Ovis aries
Procedure, shortened: (§2)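 Citrated sheep blood spun 24 min at 140g to give PRP, diluted with platelet-free plasma (1000g, 10 min) to 300 000-400 000 platelets/mm³. Aggregation read photometrically (Born method) at 37 °C in stirred PRP as light transmission or optical density change. Agents dissolved in saline buffered to pH 7.4 with sodium barbitone. ADP added to 0.67 μM.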

Rattus norvegicus [6] = experiment: Cardiotoxicity in anesthetized rat assessed as effect on heart rate up to 2.5 umol/kg, iv; assay type: toxicity, organism-based; conditions: in vivo
Platelet [7] = experiment: Antiplatelet activity in sheep platelet rich plasma assessed as inhibition of serotonin-induced platelet aggregation at 200 uM pretreated for 1 min followed by serotonin addition by photometric analysis; assay type: functional, cell-free; conditions: Ovis aries; procedure, shortened: as §1
Platelet [8] = experiment: Antiplatelet activity in sheep platelet rich plasma assessed as inhibition of ADP-induced platelet aggregation at 100 uM pretreated for 1 min followed by ADP addition by photometric analysis; assay type: functional, cell-free; conditions: Ovis aries; procedure, shortened: as §2
[9] = Stimulation of platelet aggregation in sheep platelet rich plasma at 100 uM pretreated for 1 min followed by ADP addition by photometric analysis; assay type: ADME, cell-free, Ovis aries; procedure, shortened: as §2
Platelet [10] = experiment: Antiplatelet activity in sheep platelet rich plasma assessed as inhibition of ADP-induced platelet aggregation up to 300 uM pretreated for 2.5 mins followed by ADP addition by photometric analysis; assay type: functional, cell-free; conditions: Ovis aries; procedure, shortened: as §2
Platelet [11] = experiment: Antiplatelet activity in sheep platelet rich plasma assessed as inhibition of serotonin-induced platelet aggregation at 100 uM pretreated for 1 min followed by serotonin addition by photometric analysis; assay type: functional, cell-free; conditions: Ovis aries; procedure, shortened: as §1

Structure (SMILES)	fold change (FC) [1]	inhibition (Platelet [4])	inhibition (Platelet [5])	also measured
CCSc1nc(N)c2ncn([C@@H]3O[C@H](COP(=O)(O)O)[C@@H](O)[C@H]3O)c2n1	5.2	inactive	Dose-dependent effect	inhibition (Platelet [2]): Active; Activity (Rattus norvegicus [3]): < 1%; Activity (Rattus norvegicus [6]): Non-toxic
CCNc1nc(N)c2ncn([C@@H]3O[C@H](COP(=O)(O)O)[C@@H](O)[C@H]3O)c2n1	0.027	inactive	Dose-dependent effect	–
Nc1ncnc2c1ncn2[C@@H]1O[C@H](COP(=O)(O)O)[C@@H](O)[C@H]1O [ADENOSINE PHOSPHATE]	0.12	inactive	Dose-dependent effect	–
CSc1nc(N)c2ncn([C@@H]3O[C@H](COS(N)(=O)=O)[C@@H](O)[C@H]3O)c2n1	–	–	–	inhibition (Platelet [7]): Active; inhibition (Platelet [8]): Active
CNc1nc(Cl)nc2c1ncn2[C@@H]1O[C@H](COP(=O)(O)O)[C@@H](O)[C@H]1O	0.12	inactive	Dose-dependent effect	–
Nc1ncnc2c1ncn2[C@@H]1O[C@H](COP(O)(O)=S)[C@@H](O)[C@H]1O	0.04	inactive	–	–
Nc1ncnc2c1ncn2[C@@H]1O[C@H](COS(N)(=O)=O)[C@@H](O)[C@H]1O	–	–	–	inhibition (Platelet [7]): Active; Activity [9]: Toxic; inhibition (Platelet [10]): inactive
N.N.Nc1nc(Cl)nc2c1ncn2[C@@H]1O[C@H](COP(O)(O)=S)[C@@H](O)[C@H]1O	0.44	inactive	–	–
CCOc1nc(N)c2ncn([C@@H]3O[C@H](COP(=O)(O)O)[C@@H](O)[C@H]3O)c2n1	0.103	inactive	Dose-dependent effect	–
Nc1nc(Cl)nc2c1ncn2[C@@H]1O[C@H](COP(=O)(O)O)[C@@H](O)[C@H]1O	0.12	inactive	Dose-dependent effect	–
Nc1ncnc2c1ncn2[C@@H]1O[C@H](CO)[C@@H](O)[C@H]1O	–	–	–	inhibition (Platelet [2]): Active
CCSc1nc(N)c2ncn([C@@H]3O[C@H](COP(O)(O)=S)[C@@H](O)[C@H]3O)c2n1.N.N	13.4	inactive	–	inhibition (Platelet [2]): Active; Activity (Rattus norvegicus [3]): < 1%; Activity (Rattus norvegicus [6]): Non-toxic
CNc1nc(SC)nc2c1ncn2[C@@H]1O[C@H](COP(=O)(O)O)[C@@H](O)[C@H]1O	0.46	inactive	Dose-dependent effect	–
COc1nc(N)c2ncn([C@@H]3O[C@H](COP(=O)(O)O)[C@@H](O)[C@H]3O)c2n1	0.034	inactive	Dose-dependent effect	–
CSc1nc(N)c2ncn([C@@H]3O[C@H](COP(O)(O)=S)[C@@H](O)[C@H]3O)c2n1.N.N	4	inactive	–	Activity (Rattus norvegicus [3]): < 1%; Activity (Rattus norvegicus [6]): Non-toxic
CSc1nc(N)c2ncn([C@@H]3O[C@H](COP(=O)(O)O)[C@@H](O)[C@H]3O)c2n1	2.41	inactive	Dose-dependent effect	Activity (Rattus norvegicus [3]): < 1%; Activity (Rattus norvegicus [6]): Non-toxic
Nc1nc(Cl)nc2c1ncn2[C@@H]1O[C@H](COS(N)(=O)=O)[C@@H](O)[C@H]1O	–	–	–	Activity [9]: Toxic; inhibition (Platelet [10]): inactive; inhibition (Platelet [11]): Active
CNc1nc(N)c2ncn([C@@H]3O[C@H](COP(=O)(O)O)[C@@H](O)[C@H]3O)c2n1	0.027	inactive	Dose-dependent effect	–
Nc1nc(C(F)(F)F)nc2c1ncn2[C@@H]1O[C@H](COP(=O)(O)O)[C@@H](O)[C@H]1O	0.22	inactive	Dose-dependent effect	–
